Assay results pooled from the literature.
Each line is one published result; the experiments were not run side by side.
Target: Serine/threonine-protein kinase Nek7 (NEK7, Homo sapiens, UniProt Q8TDX7)

O=C(c1ccc(Nc2ncc(Cl)c(-c3cc4ccccc4s3)n2)cc1)N1CCC(N2CCCC2)CC1 — remaining binding (binding, competition with immobilised ligand; 1 µM): 4.5%
O=C(N1CCS(=O)(=O)CC1)N1C[C@H](c2ccc(OC(F)(F)F)cc2)C[C@H](c2nc(C3CC3)no2)C1 — remaining binding (cell-free assay, competition with immobilised ligand; 1 µM): 100%
c1cnn2ncc(-c3ccnc(N4CCC45COC5)n3)c2c1 — remaining binding (binding; 1 µM): 86%
COc1cccc(CNC(=O)c2nc3scc(COCc4ccc(C(=O)O)cc4)c3c(=O)[nH]2)c1 — remaining binding (cell-free assay, competition with immobilised ligand; 1 µM): 100%
O=C(NCC1CCOCC1)c1n[nH]cc1NC(=O)c1c(F)cccc1F — remaining binding (binding, competition with immobilised ligand; 1 µM): 93%
C[C@@H]1CCN(c2nccc(-c3cnn4ncccc34)n2)C1 — remaining binding (binding; 1 µM): 89%
CC(C)CC(=O)N1CCc2nc(-c3ccc(Br)cc3)nc(N(C)Cc3ccccc3)c2C1 — remaining binding (cell-free assay, competition with immobilised ligand; 0.1 µM): 100%
COc1ccnn2ncc(-c3ccnc(N(C)C)n3)c12 — remaining binding (binding; 1 µM): 100%
COc1ncc2cc3ccccc3nc2c1C#N — remaining binding (cell-free assay, competition with immobilised ligand; 5 µM): 100%
CC(=O)N1CCC(c2ccc(C(=O)NC3=NCCN3)cc2C(F)(F)F)CC1 — remaining binding (cell-free assay, competition with immobilised ligand; 1 µM): 100%
O=C(c1ccc(Nc2nccc(-c3cc4ccccc4s3)n2)cc1)N1CCC(N2CCCC2)CC1 — remaining binding (binding, competition with immobilised ligand; 1 µM): 79%
C=CC(=O)N1CCC(C(=O)NCC(=O)N2CCN(c3nc(-c4cnc(N)nc4C(F)F)nc(N4CCOCC4)n3)CC2)CC1 — remaining binding (binding, competition with immobilised ligand; 1 µM): 100%
CC1CCCN1c1nccc(-c2cnn3ncccc23)n1 (centres unmarked) — remaining binding (binding; 1 µM): 100%
CC(=O)Nc1c(C(C)=O)c(=O)n(C)c2nc(-c3ccc(Cl)cc3Cl)c(-c3ccc(Cl)cc3)cc12 — remaining binding (cell-free assay, competition with immobilised ligand; 1 µM): 100%
FC(F)(F)Oc1cccc(-c2cnc3ccc(-c4ccncc4)nn23)c1 — remaining binding (cell-free assay, competition with immobilised ligand; 5 µM): 91%
COc1cnc(Nc2cccc(S(N)(=O)=O)c2)nc1N1CCN(c2ccccc2)CC1 — remaining binding (binding, competition with immobilised ligand; 1 µM): 74%
C[C@@H](c1ccc(-n2cnc3c(N)ncnc32)cc1)N1CCc2nn(C)c(Cc3ccccc3)c2C1=O — remaining binding (binding, competition with immobilised ligand; 0.1 µM): 94%
CN(c1nccc(-c2cnn3ncccc23)n1)C1CC1 — remaining binding (binding; 1 µM): 100%
COc1cc(-c2cn(C3CCc4ccccc4N(CC(F)(F)F)C3=O)nn2)ccc1-n1ccc(C)n1 (centres unmarked) — remaining binding (cell-free assay, competition with immobilised ligand; 1 µM): 100%
F[C@@H]1CCN(c2nccc(-c3cnn4ncccc34)n2)C1 — remaining binding (binding; 1 µM): 100%
O=C(NCCCN1CCOCC1)c1ccc(Nc2ncc(Cl)c(-c3ccc(Cl)s3)n2)cc1 — remaining binding (binding, competition with immobilised ligand; 1 µM): 1.2%
N[C@@H]1CCN(c2nccc(-c3cnn4ncccc34)n2)C1 — remaining binding (binding; 1 µM): 100%
CCC(=O)N[C@H]1CC[C@@H](C(=O)N(C)c2ccc(-c3nc4ccccc4o3)cc2)C1 — remaining binding (cell-free assay, competition with immobilised ligand; 1 µM): 98%
